Active and inactive are the calls of the source. No cut-off for these calls is given here.
Columns and labels:
MDA-MB-231 [1] = assay: Induction of autophagy in human MDA-MB-231 cells assessed as increase of p-ULK1 expression after 24 hrs by Western blot assay; type: functional, cell-based; settings: dose 1.25-5 µM
MDA-MB-231 [2] = assay: Induction of apoptosis in human MDA-MB-231 cells assessed as early apoptotic cells at 1.25 microM after 24 hrs by Annexin-V/PI staining based flow cytometry (Rvb= 3.14 %); type: functional
MDA-MB-231 [3] = assay: Inhibition of ATAD2 in human MDA-MB-231 cells by measuring reduction in color intensity at 2.5 uM by immuno chemistry analysis; type: functional, cell-based
Procedure, shortened: (§1)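 MDA-MB-231 cells treated at 2.5 µM. Anti-ATAD2 or anti-p-cMyc primary (1:200 in PBS/1% BSA) applied overnight at 4 °C, then fluorescent secondary antibody 1 h at room temperature. Nuclei counterstained with DAPI, green signal imaged.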

MDA-MB-231 [4] = assay: Induction of apoptosis in human MDA-MB-231 cells assessed as necrotic cells at 2.5 microM after 24 hrs by Annexin-V/PI staining based flow cytometry (Rvb= 1.22%); type: functional
MDA-MB-231 [5] = assay: Induction of autophagy in human MDA-MB-231 cells assessed as increase of LC3-II expression after 24 hrs by Western blot assay; type: functional, cell-based; settings: dose 1.25-5 µM
MDA-MB-231 [6] = assay: Induction of autophagy in human MDA-MB-231 cells assessed as aggregation of LC3 puncta after 24 hrs by immunofluorescence analysis; type: functional, cell-based
Procedure, shortened: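 MDA-MB-231 cells transfected with GFP/mRFP-LC3, then exposed to 2.5 µM for 24 h. LC3 puncta and autophagy ratio scored under a fluorescence microscope.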

MDA-MB-231 [7] = assay: Induction of autophagy in human MDA-MB-231 cells assessed as downregulation of mTOR at ser2448 residue expression at 1.25 to 5 uM for 24 hrs by Western blot assay; type: functional, cell-based; settings: dose 1.25-5 µM
Procedure, shortened: (§2)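 MDA-MB-231 cells treated with 1.25, 2.5 or 5 µM for 24 h. Lysates made in Hepes pH 7.4/Triton X-100 buffer with protease and phosphatase inhibitors, then run on SDS-PAGE, blotted to PVDF and detected by HRP/ECL. p-PI3K and p-mTOR Ser2448 bands normalised to β-actin.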

MDA-MB-231 [8] = assay: Induction of apoptosis in human MDA-MB-231 cells assessed as late apoptotic cells at 2.5 microM after 24 hrs by Annexin-V/PI staining based flow cytometry (Rvb= 2.46%); type: functional
MDA-MB-231 [9] = assay: Induction of apoptosis in human MDA-MB-231 cells assessed as reduction of cleavage of caspase 3 after 24 hrs by Western blot assay; type: functional, cell-based; settings: dose 1.25-5 µM
Procedure, shortened: (§3)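 MDA-MB-231 cells (DMEM, 10% FBS, 5% CO2) exposed to 1.25, 2.5 or 5 μM for 24 h. Adherent and floating cells lysed in Hepes 50 mM pH 7.4/1% Triton X-100 buffer with phosphatase and protease inhibitors. Equal protein run on 10–15% SDS-PAGE, transferred to PVDF, detected by HRP/ECL. Bands normalised to β-actin, compared with DMSO control by unpaired t-test.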

MDA-MB-231 [10] = assay: Induction of apoptosis in human MDA-MB-231 cells assessed as late apoptotic cells at 5 microM after 24 hrs by Annexin-V/PI staining based flow cytometry (Rvb= 2.46%); type: functional
MDA-MB-231 [11] = assay: Induction of apoptosis in human MDA-MB-231 cells assessed as late apoptotic cells at 1.25 microM after 24 hrs by Annexin-V/PI staining based flow cytometry (Rvb= 2.46%); type: functional
MDA-MB-231 [12] = assay: Induction of autophagy in human MDA-MB-231 cells assessed as downregulation of AKT expression at 1.25 to 5 uM for 24 hrs by Western blot assay; type: functional, cell-based; settings: dose 1.25-5 µM
MDA-MB-231 [13] = assay: Induction of autophagy in human MDA-MB-231 cells assessed as downregulation of PI3K expression at 1.25 to 5 uM for 24 hrs by Western blot assay; type: functional, cell-based; settings: dose 1.25-5 µM; procedure, shortened: as §2
MDA-MB-231 [14] = assay: Inhibition of ATAD2 in human MDA-MB-231 cells by measuring c-myc phosphorylation at 1.25 to 5 uM for 24 hrs by Western blot analysis; type: functional, cell-based; settings: dose 1.25-5 µM
Procedure, shortened: (§4)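 MDA-MB-231 cells treated with 1.25, 2.5 and 5.0 µM for 24 h. Lysates separated on 10–15% SDS-PAGE and blotted to PVDF. c-Myc and p-cMyc detected with HRP/ECL, with β-actin as loading control.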

MDA-MB-231 [15] = assay: Induction of autophagy in human MDA-MB-231 cells assessed as degradation of SQSTM1/p62 after 24 hrs by Western blot assay; type: functional, cell-based; settings: dose 1.25-5 µM
MDA-MB-231 [16] = assay: Induction of apoptosis in human MDA-MB-231 cells assessed as viable cells at 2.5 microM after 24 hrs by Annexin-V/PI staining based flow cytometry (Rvb= 93.17 %); type: functional; settings: read-out: Activity
MDA-MB-231 [17] = assay: Induction of apoptosis in human MDA-MB-231 cells assessed as reduction of Bcl-2 expression after 24 hrs by Western blot assay; type: functional, cell-based; settings: dose 1.25-5 µM; procedure, shortened: as §3
MDA-MB-231 [18] = assay: Induction of apoptosis in human MDA-MB-231 cells assessed as reduction of cleavage of caspase 8 after 24 hrs by Western blot assay; type: functional, cell-based; settings: dose 1.25-5 µM; procedure, shortened: as §3
MDA-MB-231 [19] = assay: Induction of apoptosis in human MDA-MB-231 cells assessed as viable cells at 5 microM after 24 hrs by Annexin-V/PI staining based flow cytometry (Rvb= 93.17 %); type: functional; settings: read-out: Activity
MDA-MB-231 [20] = assay: Induction of apoptosis in human MDA-MB-231 cells assessed as early apoptotic cells at 5 microM after 24 hrs by Annexin-V/PI staining based flow cytometry (Rvb= 3.14 %); type: functional
MDA-MB-231 [21] = assay: Induction of apoptosis in human MDA-MB-231 cells assessed as early apoptotic cells at 2.5 microM after 24 hrs by Annexin-V/PI staining based flow cytometry (Rvb= 3.14 %); type: functional
MDA-MB-231 [22] = assay: Induction of autophagy in human MDA-MB-231 cells assessed as downregulation of mTOR expression at 1.25 to 5 uM for 24 hrs by Western blot assay; type: functional, cell-based; settings: dose 1.25-5 µM; procedure, shortened: as §2
MDA-MB-231 [23] = assay: Induction of apoptosis in human MDA-MB-231 cells assessed as necrotic cells at 5 microM after 24 hrs by Annexin-V/PI staining based flow cytometry (Rvb= 1.22%); type: functional
MDA-MB-231 [24] = assay: Induction of autophagy in human MDA-MB-231 cells assessed as increase of beclin 1 expression after 24 hrs by Western blot assay; type: functional, cell-based; settings: dose 1.25-5 µM
MDA-MB-231 [25] = assay: Induction of apoptosis in human MDA-MB-231 cells assessed as necrotic cells at 1.25 microM after 24 hrs by Annexin-V/PI staining based flow cytometry (Rvb= 1.22%); type: functional
MDA-MB-231 [26] = assay: Induction of apoptosis in human MDA-MB-231 cells assessed as increase of Bax expression after 24 hrs by Western blot assay; type: functional, cell-based; settings: dose 1.25-5 µM; procedure, shortened: as §3
MDA-MB-231 [27] = assay: Induction of autophagy in human MDA-MB-231 cells assessed as increase of ULK1 expression after 24 hrs by Western blot assay; type: functional, cell-based; settings: dose 1.25-5 µM
MDA-MB-231 [28] = assay: Inhibition of ATAD2 in human MDA-MB-231 cells assessed as downregulation of c-myc phosphorylation at 2.5 uM by immuno chemistry analysis; type: cell-based; procedure, shortened: as §1
MDA-MB-231 [29] = assay: Inhibition of ATAD2 in human MDA-MB-231 cells by measuring c-myc protein level at 1.25 to 5 uM for 24 hrs by Western blot analysis; type: functional, cell-based; settings: dose 1.25-5 µM; procedure, shortened: as §4
[30] = target: T1, ATPase family AAA domain-containing protein 2 (Homo sapiens, UniProt Q6PL18); assay: Inhibitory activity against ATAD2 (unknown origin) at bromodomain incubated for 180 min by Tr-FRET assay
T1 sequence (Q6PL18 whole entry): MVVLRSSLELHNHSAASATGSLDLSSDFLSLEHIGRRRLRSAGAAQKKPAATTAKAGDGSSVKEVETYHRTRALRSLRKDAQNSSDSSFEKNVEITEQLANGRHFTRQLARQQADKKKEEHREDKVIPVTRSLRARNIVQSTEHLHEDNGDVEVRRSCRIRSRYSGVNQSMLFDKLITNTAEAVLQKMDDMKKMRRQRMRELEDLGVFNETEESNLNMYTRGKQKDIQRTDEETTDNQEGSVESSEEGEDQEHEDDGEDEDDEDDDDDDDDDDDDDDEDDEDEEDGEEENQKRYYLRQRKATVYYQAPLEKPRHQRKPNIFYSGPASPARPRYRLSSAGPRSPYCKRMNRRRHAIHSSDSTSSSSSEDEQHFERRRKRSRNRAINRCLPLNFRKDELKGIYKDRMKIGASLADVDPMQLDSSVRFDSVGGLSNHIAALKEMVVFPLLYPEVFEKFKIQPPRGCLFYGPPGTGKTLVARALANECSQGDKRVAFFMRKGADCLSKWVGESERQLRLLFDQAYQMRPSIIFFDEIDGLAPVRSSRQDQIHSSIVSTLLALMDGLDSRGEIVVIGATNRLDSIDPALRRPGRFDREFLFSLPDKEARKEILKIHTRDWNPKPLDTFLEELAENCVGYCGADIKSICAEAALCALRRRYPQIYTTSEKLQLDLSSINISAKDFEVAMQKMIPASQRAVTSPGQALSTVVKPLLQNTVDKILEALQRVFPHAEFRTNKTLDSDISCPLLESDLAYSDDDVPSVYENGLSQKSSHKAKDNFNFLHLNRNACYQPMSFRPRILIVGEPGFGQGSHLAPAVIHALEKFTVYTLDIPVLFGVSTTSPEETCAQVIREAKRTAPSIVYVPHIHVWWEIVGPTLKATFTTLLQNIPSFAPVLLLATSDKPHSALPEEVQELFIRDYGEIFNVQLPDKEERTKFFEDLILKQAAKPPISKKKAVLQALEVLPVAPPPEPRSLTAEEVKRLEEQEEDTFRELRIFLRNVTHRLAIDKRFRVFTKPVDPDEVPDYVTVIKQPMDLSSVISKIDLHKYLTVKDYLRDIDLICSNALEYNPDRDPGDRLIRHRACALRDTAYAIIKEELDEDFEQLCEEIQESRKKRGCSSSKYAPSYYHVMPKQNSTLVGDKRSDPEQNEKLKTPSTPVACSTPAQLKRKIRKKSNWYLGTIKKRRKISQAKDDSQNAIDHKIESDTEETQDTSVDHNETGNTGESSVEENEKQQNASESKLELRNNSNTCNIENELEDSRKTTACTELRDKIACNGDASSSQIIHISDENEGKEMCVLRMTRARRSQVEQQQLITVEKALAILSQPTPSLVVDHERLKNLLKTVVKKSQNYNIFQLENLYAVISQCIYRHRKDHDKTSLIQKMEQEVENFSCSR
Procedure, shortened: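 Recombinant ATAD2 bromodomain and BET ligand read by TR-FRET. Compounds diluted in DMSO, then 20-fold in 5% DMSO in reaction buffer; 2 µl added per 20 µl reaction. Incubated 180 min, then acceptor/donor fluorescence ratio read. Each concentration run in duplicate.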

CC1=C(C#N)c2nc(N)c(C#N)c(C)c2/C1=C\c1ccc(-c2cc(C(=O)O)ccc2Cl)o1
Activity (MDA-MB-231 [1]): Dose-Dependent Effect | Activity (MDA-MB-231 [2]): 5.24% | Activity (MDA-MB-231 [3]): Active | Activity (MDA-MB-231 [4]): 3.67% | Activity (MDA-MB-231 [5]): Active | Activity (MDA-MB-231 [6]): Active | Activity (MDA-MB-231 [7]): Active | Activity (MDA-MB-231 [8]): 3.92% | Activity (MDA-MB-231 [9]): Active | Activity (MDA-MB-231 [10]): 10.01% | Activity (MDA-MB-231 [11]): 2.89% | Activity (MDA-MB-231 [12]): Active | Activity (MDA-MB-231 [13]): Active | Activity (MDA-MB-231 [14]): Active | Activity (MDA-MB-231 [15]): Active | viability at 2.5 µM (MDA-MB-231 [16]): 84.7% | Activity (MDA-MB-231 [17]): Active | Activity (MDA-MB-231 [18]): Active | viability at 5 µM (MDA-MB-231 [19]): 60.1% | Activity (MDA-MB-231 [20]): 23.86% | Activity (MDA-MB-231 [21]): 7.76% | Activity (MDA-MB-231 [22]): Active | Activity (MDA-MB-231 [23]): 5.98% | Activity (MDA-MB-231 [24]): Active | Activity (MDA-MB-231 [25]): 1.55% | Activity (MDA-MB-231 [26]): Active | Activity (MDA-MB-231 [27]): Dose-Dependent Effect | inhibition (MDA-MB-231 [28]): Active | Activity (MDA-MB-231 [29]): Active

COc1cc(Cl)c(C(=O)N[C@H](CN[C@H]2CC[C@@H](N)CC2)Cc2ccc(C#N)cc2)cc1-c1ccc(CN[C@H](C)c2ccc(C)cc2)o1
IC50 [30]: 242 nM

— ChEMBL document CHEMBL5712913, “Discovery of novel ATAD2 bromodomain inhibitors that trigger apoptosis and autophagy in breast cells by structure-based virtual screening” (J Enzyme Inhib Med Chem, 2020)
